The target in experiment [1] is Type-2 angiotensin II receptor (Bos taurus, UniProt G5E6F7). The experiment in a line: Binding affinity towards Angiotensin II type 2 receptor in bovine cerebellar cortical membranes; Inactive.
The target of experiment [2] is T1, Angiotensin II receptor (AT-1) type-1 (Rattus norvegicus, UniProt P29089+P25095).
T1 sequence (P29089 whole entry): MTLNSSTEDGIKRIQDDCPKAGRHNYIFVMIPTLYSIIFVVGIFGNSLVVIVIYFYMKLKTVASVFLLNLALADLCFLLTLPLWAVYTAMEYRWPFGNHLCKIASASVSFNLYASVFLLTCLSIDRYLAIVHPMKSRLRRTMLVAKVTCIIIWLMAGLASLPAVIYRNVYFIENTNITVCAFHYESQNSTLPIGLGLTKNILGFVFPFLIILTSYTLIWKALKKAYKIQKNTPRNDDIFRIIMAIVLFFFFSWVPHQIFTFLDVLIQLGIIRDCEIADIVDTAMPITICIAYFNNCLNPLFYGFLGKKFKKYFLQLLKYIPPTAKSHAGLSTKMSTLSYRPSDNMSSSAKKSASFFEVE
T1 sequence (P25095 whole entry): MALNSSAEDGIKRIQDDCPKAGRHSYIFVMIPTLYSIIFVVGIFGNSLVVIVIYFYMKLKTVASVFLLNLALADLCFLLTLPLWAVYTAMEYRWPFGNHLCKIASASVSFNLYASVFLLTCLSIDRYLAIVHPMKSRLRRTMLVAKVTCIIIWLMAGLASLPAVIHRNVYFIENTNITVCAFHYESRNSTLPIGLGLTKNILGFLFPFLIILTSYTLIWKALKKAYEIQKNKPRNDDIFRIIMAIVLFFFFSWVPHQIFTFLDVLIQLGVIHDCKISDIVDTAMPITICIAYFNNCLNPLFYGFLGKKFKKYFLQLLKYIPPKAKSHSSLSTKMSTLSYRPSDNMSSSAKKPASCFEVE
As to the kind of experiment: Displacement of [3H]angiotensin II from Angiotensin II type 1 receptor in rat adrenal cortical membrane. Format: cell membranes.

In experiment [3] the test system is Rattus norvegicus. The experiment in a line: Time duration was determined from onset of the action till no response after (i.v.) administration of 1 mg/kg in anesthetized, ganglion blocked, A II- infused rat. Format: functional. The settings on record: route intravenous. An outline of the steps: (§1)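 Male Sprague-Dawley rats (300–400 g) were anesthetized with urethane (1.25 g/kg im) and ganglion-blocked with pentolinium (0.1 mg/kg/min), with carotid BP recorded at 37 °C. After three reproducible A II challenges (100 ng/kg iv, every 10 min), compound was given iv 5 min before the next challenge. Challenges continued until the response returned near basal, with one dose per animal. Vehicle was 1% DMSO/stoichiometric NaOH or 0.5% methocel.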

Experiment [4] has as its target T2, Angiotensin II receptor (Rattus norvegicus) (UniProt P29089+P25095+P35351). The experiment in a line: Effect on pressure response to angiotensin II receptor (AII) after (i.v.) administration of 1 mg/kg in anesthetized, ganglion blocked, A II- infused rat was determined in vivo. Type of experiment: functional, organism-based. The settings on record: at 1 mg/kg. Also noted: dose 1 mg/kg. The essentials:
as §1

Experiment [5] concerns Rattus norvegicus. The experiment in a line: Time duration was determined from onset of the action till no response after […] administration of 1 mg/kg in anesthetized, ganglion blocked, A II- infused rat. Format: functional.
Experiment [6] addresses T2, Angiotensin II receptor (Rattus norvegicus). The experiment in a line: Effect on pressure response to angiotensin II receptor (AII) after (i.v.) administration of 1 mg/kg in anesthetized, ganglion blocked, AII-infused rat in vivo. Format: functional, organism-based. Also noted: dose 1 mg/kg. The essentials: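 After three reproducible A II challenges (100 ng/kg iv, every 10 min), compound was given iv 5 min before the next challenge. Challenges continued until the response returned near basal, with one dose per animal. Vehicle was 1% DMSO/stoichiometric NaOH or 0.5% methocel.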

The target is the same in experiment [7]. As to the kind of experiment: Effect on pressure response to angiotensin II receptor (AII) after […] administration of 1 mg/kg in anesthetized, ganglion blocked, A II- infused rat was determined in vivo. Format: functional, organism-based. Also noted: dose 1 mg/kg. The essentials:
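Compound was given intraduodenally, one dose per animal, in 1% DMSO/stoichiometric NaOH or 0.5% methocel. Inhibition was read 30 min after dosing; the 1 mg/kg duration is the time from onset until inhibition was no longer significant.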

In experiment [8] the test system is Rattus norvegicus. As to the kind of experiment: ime duration was determined from onset of the action till no response after […] in anesthetized, ganglion blocked, A II- infused rat. Format: functional.
In experiment [9] the test system is Rattus norvegicus. As to the kind of experiment: Time from onset of the action at a dose of 1 mg/kg until significant inhibition of pressure response is no longer observed in anesthetized, ganglion blocked, A II- infused rat after […] administration. Type of experiment: functional.

The values that follow come from ChEMBL document CHEMBL1128641, “N-3-substituted pyrimidinones as potent, orally active, AT1 selective angiotensin II receptor antagonists” (J Med Chem, 1995).

Structures are written as SMILES.

T2 sequence (P35351 whole entry, looked up, one chain of several, the tested form may be a part): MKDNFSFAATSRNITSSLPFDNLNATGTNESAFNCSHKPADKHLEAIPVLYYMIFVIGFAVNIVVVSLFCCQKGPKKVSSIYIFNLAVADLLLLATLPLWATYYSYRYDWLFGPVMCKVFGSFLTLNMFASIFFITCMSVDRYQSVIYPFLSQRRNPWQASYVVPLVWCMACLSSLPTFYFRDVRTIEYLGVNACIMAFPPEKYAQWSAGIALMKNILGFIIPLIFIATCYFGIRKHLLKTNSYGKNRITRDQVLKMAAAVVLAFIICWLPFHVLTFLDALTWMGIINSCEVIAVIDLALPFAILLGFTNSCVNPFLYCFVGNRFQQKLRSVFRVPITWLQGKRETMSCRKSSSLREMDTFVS

On to `CCCCc1ncn(Cc2ccccc2C(=O)O)c(=O)c1Cc1ccc(-c2ccccc2C(=O)O)cc1`, for which the Ki was above 4 µM in experiment [1] and 0.379 µM in experiment [2]. Also, in the experiment with Rattus norvegicus [3], the Duration was determined as 25 min. In addition, the inhibition in experiment [4] came out at 43%.

Turning to `CCCCc1nc(Cl)c(CO)n1Cc1ccc(-c2ccccc2C(=O)O)cc1`, in the experiment with Rattus norvegicus [3], the Duration was found to be 25 min. In experiment [4], this compound registered an inhibition of 48%.

Turning to `CCCCc1nc(C)n(Cc2sccc2C(=O)OC)c(=O)c1Cc1ccc(-c2ccccc2-c2nnn[nH]2)cc1`, the inhibition constant (Ki) in experiment [1] is above 4 µM. The results for the Duration in the experiment on Rattus norvegicus [5] and in the experiment with Rattus norvegicus [3] were above 120 min and 65 min, respectively.

For `CCCCc1ncn(Cc2cccs2)c(=O)c1Cc1ccc(-c2ccccc2C(=O)O)cc1`, the inhibitory constant (Ki) in experiment [1] was above 4 µM; in experiment [2], 0.06 µM. In the experiment with Rattus norvegicus [3], this compound registered a Duration of 15 min. This compound displayed an inhibition in experiment [4] of 23%.

Regarding `CCCCc1nc(Cl)c(CO)n1Cc1ccc(-c2ccccc2-c2nnn[nH]2)cc1` [LOSARTAN], the figures for the Duration in the experiment on Rattus norvegicus [5] and in the experiment on Rattus norvegicus [3] were 120 min and 55 min, respectively. The ED50 in experiment [6] came out at 0.32 mg/kg; in [7], 3.7 mg/kg.

For `CCCCc1nc(C)n(Cc2cccs2)c(=O)c1Cc1ccc(-c2ccccc2-c2nnn[nH]2)cc1`, in experiment [1], the inhibition constant (Ki) was above 4 µM. Further, the Duration was 60 min in the experiment with Rattus norvegicus [5] and 55 min with Rattus norvegicus [3].

The compound `CCCCc1nc(C)n(Cc2occc2C(=O)OC)c(=O)c1Cc1ccc(-c2ccccc2-c2nn[nH]n2)cc1` showed a Ki in experiment [2] of 0.00058 µM. The Duration in the experiment with Rattus norvegicus [5] was above 120 min; in the experiment with Rattus norvegicus [3], 65 min. Also, the ED50 in experiment [6] came to 0.3 mg/kg; in experiment [7] it was 1.44 mg/kg.

Turning to `CCCCc1nc(C)n(Cc2sccc2C(=O)O)c(=O)c1Cc1ccc(-c2ccccc2-c2nn[nH]n2)cc1`, in experiment [2], the Ki came to 0.014 µM. Also, the Duration in the experiment on Rattus norvegicus [8] is on record as above 120 min; in the experiment with Rattus norvegicus [3] it was 55 min. Besides, the results for the 50% effective dose (ED50) in experiment [6] and in experiment [7] were 0.45 mg/kg and 7.24 mg/kg, respectively.

In experiment [1], `CCCCc1nc(C)[nH]c(=O)c1Cc1ccc(-c2ccccc2-c2nnn[nH]2)cc1` returned an inhibition constant Ki above 4 µM.

For `CCCCc1nc(C)n(Cc2ccccc2)c(=O)c1Cc1ccc(-c2ccccc2-c2nnn[nH]2)cc1`, the Ki in [1] is above 4 µM.

On to `CCCCc1nc(C)n(Cc2sccc2C(=O)O)c(=O)c1Cc1ccc(-c2ccccc2C(=O)O)cc1`, for which the Ki is above 4 µM in [1] and 0.181 µM in experiment [2]. Further, in the experiment with Rattus norvegicus [3], the Duration is recorded as 15 min. The same compound returned an inhibition in [4] of 33%.

For the compound `CCCCc1nc(C)n(Cc2ccccc2C(=O)O)c(=O)c1Cc1ccc(-c2ccccc2-c2nn[nH]n2)cc1`, the Ki in experiment [1] was above 4 µM; in experiment [2], 0.018 µM. The Duration in the experiment with Rattus norvegicus [9] is given as above 120 min; in the experiment on Rattus norvegicus [3], 65 min. The figures for the ED50 in [6] and in [7] were 0.31 mg/kg and 4.2 mg/kg, respectively.

In the case of `CCCCc1nc(C)nc(O)c1Cc1ccc(-c2ccccc2-c2nn[nH]n2)cc1`, the inhibition constant Ki in [2] came out at 0.003 µM. This compound also gave a Duration in the experiment on Rattus norvegicus [3] of 55 min. In experiment [4], this compound yielded an inhibition of 87%.

As for `CCCCc1nc(C)cc(=O)n1Cc1ccc(-c2ccccc2C(=O)O)cc1`, the Ki in experiment [1] was above 4 µM; in [2] it was 0.263 µM. For the same compound, the Duration in the experiment on Rattus norvegicus [3] was found to be 15 min. The inhibition in experiment [4] came to 34%.

`CCCCc1nc(C)nc(O)c1Cc1ccc(-c2ccccc2C(=O)O)cc1`: the Ki in [1] was above 4 µM; in [2], 0.113 µM. This compound also came in with a Duration with Rattus norvegicus [3] of 35 min. In experiment [4], this compound had an inhibition of 53%.

For the compound `CCCCc1nc(C)n(Cc2ccccc2C(=O)O)c(=O)c1Cc1ccc(-c2ccccc2C(=O)O)cc1`, the Ki in [1] was above 4 µM; in experiment [2], 0.401 µM. The compound also gave a Duration in the experiment with Rattus norvegicus [3] of 15 min. In addition, in [4], the inhibition stood at 46%.

Regarding `CCCCc1nccc(=O)n1Cc1ccc(-c2ccccc2C(=O)O)cc1`, the Ki in [1] was above 4 µM; in experiment [2], 1.097 µM. Besides, in the experiment on Rattus norvegicus [3], the Duration is 35 min. Moreover, in experiment [4], the inhibition was found to be 42%.

Consider `CCCCc1nc(C)n(Cc2ccccc2)c(=O)c1Cc1ccc(-c2ccccc2-c2nn[nH]n2)cc1`, for which, in experiment [2], the Ki came out at 0.003 µM. Moreover, the figures for the Duration in the experiment with Rattus norvegicus [5] and in the experiment with Rattus norvegicus [3] were 60 min and 45 min, respectively. Also, the 50% effective dose (ED50) in experiment [6] was 1.07 mg/kg; in [7] it was above 10 mg/kg.

For `CCCCc1nc(C)n(Cc2occc2C(=O)O)c(=O)c1Cc1ccc(-c2ccccc2-c2nn[nH]n2)cc1`, the Ki was above 4 µM in [1] and 0.016 µM in experiment [2]. Moreover, the results for the Duration with Rattus norvegicus [5] and in the experiment with Rattus norvegicus [3] were 75 min and 45 min, respectively. For the same compound, the values for the ED50 in [6] and in [7] were 0.43 mg/kg and 14.5 mg/kg, respectively.

In turn, `CCCCc1nc(C)n(Cc2sccc2C(=O)O)c(=O)c1Cc1ccc(-c2ccccc2-c2nnn[nH]2)cc1` yielded a Ki in [1] above 4 µM.

Regarding `CCCCc1ncnc(O)c1Cc1ccc(-c2ccccc2C(=O)O)cc1`, the Ki in [1] was above 4 µM; in experiment [2], 0.148 µM. For the same compound, the Duration in the experiment with Rattus norvegicus [3] amounted to 35 min. Moreover, in [4], the inhibition worked out at 50%.

In the case of `CCCCc1nc(C)n(Cc2ccsc2C(=O)OC)c(=O)c1Cc1ccc(-c2ccccc2-c2nn[nH]n2)cc1`, the figures for the inhibition constant (Ki) in experiment [1] and in experiment [2] were above 4 µM and 0.0021 µM, respectively. The Duration is recorded as above 120 min in the experiment on Rattus norvegicus [5] and 65 min with Rattus norvegicus [3]. The 50% effective dose (ED50) in experiment [6] is 0.54 mg/kg; in experiment [7], 2.67 mg/kg.

`CCCCc1ncn(Cc2ccc(C(=O)O)cc2)c(=O)c1Cc1ccc(-c2ccccc2C(=O)O)cc1` yielded an inhibitory constant (Ki) in experiment [1] above 4 µM. The same compound had a Duration in the experiment on Rattus norvegicus [3] of 25 min. For the same compound, the inhibition in experiment [4] came out at 46%.

`CCCCc1nc(C)n(Cc2occc2C(=O)OC)c(=O)c1Cc1ccc(-c2ccccc2-c2nnn[nH]2)cc1` yielded an inhibition constant (Ki) in experiment [1] above 4 µM.

As to `CCCCc1nc(C)n(Cc2occc2C(=O)O)c(=O)c1Cc1ccc(-c2ccccc2C(=O)O)cc1`, the figures for the Ki in experiment [1] and in experiment [2] were above 4 µM and 0.264 µM, respectively. For the same compound, the ED50 in experiment [6] stood at 0.85 mg/kg. The compound further came in with a Duration in the experiment with Rattus norvegicus [3] of 25 min.

Regarding `CCCCc1ncn(Cc2ccccc2)c(=O)c1Cc1ccc(-c2ccccc2C(=O)O)cc1`, the values for the Ki in experiment [1] and in [2] were above 4 µM and 0.04 µM, respectively. For the same compound, the Duration with Rattus norvegicus [3] worked out at 25 min. The compound further returned an inhibition in [4] of 39%.
